Assay results reported in ChEMBL document CHEMBL1123173, “Synthesis and antiherpes virus activity of phosphate and phosphonate derivatives of 9-[(1,3-dihydroxy-2-propoxy)methyl]guanine” (1986).
Calls of active or inactive are those of the source. The rule behind the calls is not given here.

Key:
[1] = system: Vero; assay: In vitro antiviral activity was measured against HSV-1(F) in Vero cells; assay type: functional; details: Chlorocebus sabaeus, read-out: ID50 (the source's name)
[2] = system: Mus musculus; assay: (§1) Effect of oral treatment with compound on HSV-2 induced mortality in mice at 5 mg/kg dose; NS=Not significant; assay type: functional, organism-based; design: dose 5 mg/kg
Procedure, shortened: (§2)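 Female Swiss-Webster mice (ca. 20 g) infected intraperitoneally with 5×10^4 PFU HSV-2 strain G (about ten 50% lethal doses). Oral dosing once every 24 h for 4 days, starting 24 h postinfection; saline controls. Survivors/total recorded, survivor increase tested by Fisher exact test; mean survival time (days ± standard deviation) compared by Mann-Whitney U test.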

[3] = system: Mus musculus; assay: (§3) Effect of oral treatment with compound on HSV-2 induced mortality in mice at 10 mg/kg dose; NS=Not significant; assay type: functional, organism-based; design: dose 10 mg/kg; procedure, shortened: as §2
[4] = system: Mus musculus; assay: as §3; assay type: functional, organism-based; design: dose 10 mg/kg; remark: listed apart in the source
Procedure, shortened: (§4)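 Female Swiss-Webster mice, about 20 g, infected intraperitoneally with 5×10^4 PFU of HSV-2 strain G (about ten LD50). Oral dosing once every 24 h for 4 days, starting 24 h post-infection, with a saline-treated control group. Groups of 19–20 mice. Survivors were scored and compared by Fisher exact test. Mean survival time (days ± SD) was compared by Mann-Whitney U test. NS means p > 0.05.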

[5] = system: Mus musculus; assay: (§5) Effect of oral treatment with compound on HSV-2 induced mortality in mice at 20 mg/kg dose; NS=Not significant; assay type: functional, organism-based; design: dose 20 mg/kg; procedure, shortened: as §2
[6] = system: Mus musculus; assay: as §1; assay type: functional, organism-based; design: dose 5 mg/kg; procedure, shortened: as §4; remark: listed apart in the source
[7] = system: Vero; assay: In vitro antiviral activity was measured against HSV-1 (F delta 305) in Vero cells; assay type: functional; details: Chlorocebus sabaeus, read-out: ID50 (the source's name)
[8] = system: Vero; assay: In vitro antiviral activity was measured against HSV-2(G) in Vero cells; assay type: functional; details: Chlorocebus sabaeus, read-out: ID50 (the source's name)
[9] = system: Mus musculus; assay: Effect of on mean survival time upon oral treatment on HSV-2 induced mortality in mice at 5 mg/kg dose; assay type: functional; procedure, shortened: as §4
[10] = system: Mus musculus; assay: Effect of oral treatment with compound on HSV-2 induced mortality in mice at 5 mg/kg dose; 3/20; assay type: functional; procedure, shortened: as §4
[11] = system: Mus musculus; assay: Effect of on mean survival time upon oral treatment on HSV-2 induced mortality in mice at 20 mg/kg dose; assay type: functional; procedure, shortened: as §4
[12] = system: Vero; assay: In vitro anticellular activity was measured against vero cells; assay type: functional; details: Chlorocebus sabaeus, read-out: ID50 (the source's name)
Procedure, shortened: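 Cell proliferation assay in uninfected Vero cells.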

[13] = system: Vero; assay: In vitro antiviral activity was measured against HSV-1 (MP-PAA/DHPG) in Vero cells; assay type: functional; details: Chlorocebus sabaeus, read-out: ID50 (the source's name)
[14] = system: Mus musculus; assay: Effect of oral treatment with compound on HSV-2 induced mortality in mice at 10 mg/kg dose; 0/20; assay type: functional; procedure, shortened: as §4
[15] = system: Mus musculus; assay: as §5; assay type: functional, organism-based; design: dose 20 mg/kg; procedure, shortened: as §4; remark: listed apart in the source
[16] = system: Mus musculus; assay: Effect of oral treatment with compound on HSV-2 induced mortality in mice at 20 mg/kg dose; 3/20; assay type: functional; procedure, shortened: as §4
[17] = system: Mus musculus; assay: Effect of on mean survival time upon oral treatment on HSV-2 induced mortality in mice at 10 mg/kg dose; assay type: functional; procedure, shortened: as §4
[18] = system: MRC5; assay: In vitro antiviral activity was measured against HCMV(AD-169) in MRC5 cells; assay type: functional; details: Homo sapiens, read-out: ID50 (the source's name)
[19] = system: Mus musculus; assay: Effect of subcutaneous treatment with compound on HSV-2 induced mortality in mice at 15 mg/kg dose; NS=Not significant; assay type: functional, organism-based; design: dose 15 mg/kg
Procedure, shortened: (§6)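 Female Swiss-Webster mice, about 20 g, challenged intraperitoneally with 5×10^4 PFU of HSV-2 strain G (about ten LD50). Subcutaneous dosing once daily for 4 days, beginning 24 h after infection, with a saline control group. 15 mice per group. Survivor numbers were compared by Fisher exact test and mean survival time (± SD) by Mann-Whitney U test. NS means p > 0.05.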

[20] = system: Mus musculus; assay: Effect of subcutaneous treatment with compound on HSV-2 induced mortality in mice at 30 mg/kg dose; assay type: functional; procedure, shortened: as §6
[21] = system: Mus musculus; assay: Effect of subcutaneous treatment with compound on HSV-2 induced mortality in mice at 15 mg/kg dose; 0/15; assay type: functional; procedure, shortened: as §6
[22] = system: Mus musculus; assay: Effect of subcutaneous treatment with compound on HSV-2 induced mortality in mice at 15 mg/kg dose; assay type: functional; procedure, shortened: as §6
[23] = system: Mus musculus; assay: (§7) Effect of subcutaneous treatment with compound on HSV-2 induced mortality in mice at 5 mg/kg dose; NS=Not significant; assay type: functional, organism-based; design: dose 5 mg/kg; procedure, shortened: as §6
[24] = system: Mus musculus; assay: Effect of subcutaneous treatment with compound on HSV-2 induced mortality in mice at 5 mg/kg dose; 2/15; assay type: functional; procedure, shortened: as §6
[25] = system: Mus musculus; assay: Effect of subcutaneous treatment with compound on HSV-2 induced mortality in mice at 30 mg/kg dose; 2/15; assay type: functional; procedure, shortened: as §6
[26] = system: Mus musculus; assay: Effect of subcutaneous treatment with compound on HSV-2 induced mortality in mice at 30 mg/kg dose; NS=Not significant; assay type: functional, organism-based; design: dose 30 mg/kg; procedure, shortened: as §6
[27] = system: Mus musculus; assay: as §7; assay type: functional, organism-based; design: dose 5 mg/kg; remark: listed apart in the source
Procedure, shortened: as §2, with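 “Subcutaneous” for “Oral”, “daily” for “every 24 h”, “recorded,” for “recorded, survivor increase tested by”, “test for survival;” for “test;”, “(±” for “(days ±”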

[28] = system: Mus musculus; assay: Effect of oral treatment with compound on HSV-2 induced mortality in mice at 10 mg/kg dose; 3/20; assay type: functional; procedure, shortened: as §4
[29] = system: Mus musculus; assay: Effect of oral treatment with compound on HSV-2 induced mortality in mice at 20 mg/kg dose; 10/20; assay type: functional; procedure, shortened: as §4
[30] = system: Mus musculus; assay: Effect of oral treatment with compound on HSV-2 induced mortality in mice at 20 mg/kg dose; assay type: functional; procedure, shortened: as §4
[31] = system: Mus musculus; assay: Effect of oral treatment with compound on HSV-2 induced mortality in mice at 5 mg/kg dose; 8/20; assay type: functional; procedure, shortened: as §4
[32] = system: Mus musculus; assay: Effect of oral treatment with compound on HSV-2 induced mortality in mice at 10 mg/kg dose; 4/20; assay type: functional; procedure, shortened: as §4
[33] = system: Mus musculus; assay: Effect of oral treatment with compound on HSV-2 induced mortality in mice at 5 mg/kg dose; assay type: functional; procedure, shortened: as §4
[34] = system: Mus musculus; assay: Effect of oral treatment with compound on HSV-2 induced mortality in mice at 10 mg/kg dose; assay type: functional; procedure, shortened: as §4
[35] = system: Mus musculus; assay: Effect of oral treatment with compound on HSV-2 induced mortality in mice at 20 mg/kg dose; 6/20; assay type: functional; procedure, shortened: as §4
[36] = system: Mus musculus; assay: Effect of subcutaneous treatment with compound on HSV-2 induced mortality in mice at 15 mg/kg dose; 15/15; assay type: functional; procedure, shortened: as §6
[37] = system: Mus musculus; assay: Effect of oral treatment with compound on HSV-2 induced mortality in mice at 5 mg/kg dose; 0/19; assay type: functional; procedure, shortened: as §4
[38] = system: Mus musculus; assay: Effect of oral treatment with compound on HSV-2 induced mortality in mice at 20 mg/kg dose; 11/20; assay type: functional; procedure, shortened: as §4
[39] = system: Mus musculus; assay: Effect of subcutaneous treatment with compound on HSV-2 induced mortality in mice at 1.5 mg/kg dose; 8/15; assay type: functional; procedure, shortened: as §6
[40] = system: Mus musculus; assay: Effect of subcutaneous treatment with compound on HSV-2 induced mortality in mice at 1.5 mg/kg dose; assay type: functional; procedure, shortened: as §6
[41] = system: Mus musculus; assay: Effect of subcutaneous treatment with compound on HSV-2 induced mortality in mice at 5 mg/kg dose; 10/15; assay type: functional; procedure, shortened: as §6
[42] = system: Mus musculus; assay: Effect of subcutaneous treatment with compound on HSV-2 induced mortality in mice at 5 mg/kg dose; assay type: functional; procedure, shortened: as §6
[43] = system: Mus musculus; assay: Effect of oral treatment with compound on HSV-2 induced mortality in mice at 10 mg/kg dose; 6/20; assay type: functional; procedure, shortened: as §4
[44] = system: Mus musculus; assay: Effect of oral treatment with compound on HSV-2 induced mortality in mice at 20 mg/kg dose; 12/20; assay type: functional; procedure, shortened: as §4
[45] = system: Mus musculus; assay: Effect of oral treatment with compound on HSV-2 induced mortality in mice at 10 mg/kg dose; 2/20; assay type: functional; procedure, shortened: as §4
[46] = system: Mus musculus; assay: Effect of oral treatment with compound on HSV-2 induced mortality in mice at 5 mg/kg dose; 1/19; assay type: functional; procedure, shortened: as §4

SMILES | IC50 [1] [µM] | MST increase [2] | Survivor increase [4] | Survivor increase [6] | IC50 [7] [µM] | IC50 [8] [µM] | MST [9] [days] | MST [11] [days] | IC50 [12] [µM] | IC50 [13] [µM] | MST [17] [days] | IC50 [18] [µM] | Survivor increase [30] | p-value for mean survival time increase [30] | MST increase [34] | further results
Nc1nc(O)c2ncn(COC(CO)CCP(=O)(O)O)c2n1 (stereo not drawn) | 28 | inactive | inactive | inactive | 50 | > 100 | 8.2 | 8.3 | > 1000 | > 200 | 8.3 | 10 | – | – | – | MST increase [3]: inactive; MST increase [5]: inactive; Survivors [10]: 3; Survivors [14]: 0; Survivor increase [15]: inactive; Survivors [16]: 3
Nc1nc(N)c2ncn(COC3COP(=O)(O)OC3)c2n1 (stereo not drawn) | 125 | – | – | – | 80 | > 100 | – | – | – | – | – | – | – | – | – | Survivor increase [19]: inactive; MST increase [20]: 0.01; Survivors [21]: 0; MST increase [22]: 0.025; Survivor increase [23]: inactive; Survivors [24]: 2; Survivors [25]: 2; Survivor increase [26]: inactive; MST increase [27]: inactive
Nc1nc2c(ncn2COC2COP(=O)(O)OC2)c(=O)[nH]1 (stereo not drawn) | 2 | inactive | inactive | inactive | 0.5 | 6 | 10.4 | 11.6 | 40 | 7 | 10.6 | 6 | 0.01 | <0.01 | – | MST increase [3]: inactive; Survivors [28]: 3; Survivors [29]: 10; Survivors [31]: 8
Nc1ncnc2c1ncn2COC1COP(=O)(O)OC1 (stereo not drawn) | 600 | – | – | – | – | > 1000 | – | – | – | – | – | – | – | – | – | –
Nc1nc(O)c2ncn(COC(COP(=O)(O)O)COP(=O)(O)O)c2n1 | 0.4 | inactive | inactive | inactive | 13 | 5 | 9.6 | 10.6 | 800 | > 200 | 10.8 | 8 | – | <0.02 | <0.05 | Survivors [32]: 4; Survivors [33]: 8; Survivor increase [15]: inactive; Survivors [35]: 6
Nc1nc2c(ncn2COC(CO)CO)c(=O)[nH]1 [GANCICLOVIR] | 0.2 | – | inactive | inactive | 10 | 1.6 | – | 11.9 | 450 | 125 | 10.9 | 5 | 0.005 | <0.01 | <0.025 | Survivors [36]: 15; Survivors [37]: 0; Survivors [38]: 11; Survivors [39]: 8; MST increase [33]: <0.01; MST ([9]; 5 mg/kg): 11.3 days; MST increase [40]: <0.001; Survivor increase [40]: 0.01; Survivors [41]: 10; MST increase [22]: <0.001; Survivor increase [22]: <0.001; MST increase [42]: <0.001; Survivor increase [42]: <0.001; Survivors [43]: 6
Nc1nc(O)c2ncn(COC(CO)COP(=O)(O)O)c2n1 (stereo not drawn) | 0.2 | inactive | inactive | inactive | 6 | 1.7 | 10 | 10.5 | 700 | > 200 | 11.3 | 12 | 0.002 | <0.001 | <0.01 | Survivors [44]: 12; Survivors [45]: 2; Survivors [46]: 1
